# Hck Nef HTS: blocks Nef-activated human Hck kinase; inhibition, % at 20 µM; 220,000 compounds, 0.68% hits; AID 463187; Recombinant Hck-YEEI plus Nef, Z-Lyte FRET kinase assay;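 active means Hck-Nef kinase inhibition above about 50%, limit read from the data; inactive means inhibition below that limit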;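 further: 0% = DMSO with Hck plus Nef and 100% = Hck alone without Nef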
# RAM inhibit: yeast RAM network inhibition. inhibition, % at 50 µM. S. cerevisiae dse1pr::URA3 reporter, 5-FOA growth OD615, 2 d; analog-sensitive cbk1-as2 kinase mutant strain. AID 868. 190,000 compounds, 1.8% hits;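 active means inhibition above a set limit, 3 SD over mean compound inhibition, cut at about 8.4% in these data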;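 further: 0% = DMSO-only wells with no growth and 100% = 10 µM 1-NA-PP1 full growth; inhibition rescues growth on 5-FOA so higher OD means more RAM inhibition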
# p47phox inh: p47phox (human) inhibition; P14598; p47phox/p22phox peptide binding, fluorescence polarization, 2 h; inhibition, % at 24.7 µM; 220,000 compounds, 0.53% hits; AID 1274;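 active means inhibition above about 30%, limit read from the data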;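 further: 0% = p47phox with labelled peptide and 100% = labelled peptide alone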
# Target sequence (P14598 whole entry, looked up): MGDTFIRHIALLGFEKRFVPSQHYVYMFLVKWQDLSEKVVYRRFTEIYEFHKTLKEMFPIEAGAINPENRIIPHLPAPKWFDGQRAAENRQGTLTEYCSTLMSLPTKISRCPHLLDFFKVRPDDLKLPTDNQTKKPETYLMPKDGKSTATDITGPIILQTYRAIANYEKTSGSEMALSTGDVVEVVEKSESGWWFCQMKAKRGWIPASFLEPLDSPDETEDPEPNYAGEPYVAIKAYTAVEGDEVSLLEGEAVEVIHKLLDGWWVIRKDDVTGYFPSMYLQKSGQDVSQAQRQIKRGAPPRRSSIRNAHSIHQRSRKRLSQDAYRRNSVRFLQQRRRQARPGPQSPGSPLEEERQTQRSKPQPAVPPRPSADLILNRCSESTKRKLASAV
# Arbovirus inh: antivirals against arbovirus infection | arbovirus infection cell-based antiviral screen | 200,000 compounds, 0.37% hits | inhibition, % at 10 µM; in the data active means inhibition above about 30%
# Biofilm kill mix: mixture kills Candida albicans biofilm cells; C. albicans biofilm persisters + clotrimazole, fluorescence viability; primary screen in compound mixtures of four per well; inhibition, % at 7.6 µM; 120,000 compounds, 0.02% hits; AID 1242;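 active means inhibition above 30.3% in the primary screen of four-compound pools, then above 30% when the compound was retested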;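 further: compounds exposed to preformed 24 h biofilms for 48 h; 0% = untreated biofilm control and 100% = clotrimazole plus chlorhexidine kill blank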
#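 Test system: C. albicans CAF4-2 wild-type biofilms; buffer or medium: RPMI/MOPS medium, pH 7.0; schedule: 24 h biofilm formation, then 48 h compound exposure, 37 °C; detection: Alamar Blue fluorescence; measure: percent inhibition of biofilm viability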
# WT yeast gro inh: growth inhibition of WT yeast, mitochondrial fusion screen; AID 1362; 190,000 compounds, 2.1% hits; inhibition, % at 10 µM; mitochondrial fusion phenotypic screen, WT strain; in the data active means inhibition above about 58%; tested in S. cerevisiae
# Numbers without * were called inactive; x = not tested or not shown. Rows were chosen to be rich in hits. Some 4.6% of all compounds tested hit in one or more screens of this group.
SMILES,Hck Nef HTS,RAM inhibit,p47phox inh,Arbovirus inh,Biofilm kill mix,WT yeast gro inh
c1ccc(-c2ccccc2OCCOCCN2CCc3ccccc3C2)cc1,12.6,-1.5,-5.3,13.2,8.2,44.5
O=C(Cc1ccc(O)cc1)NCCNC(=S)NCc1ccccc1,7.9,x,-10.2,x,13.6,x
CC(=O)Nc1cccc(/C(C)=N/NS(=O)(=O)c2ccccc2)c1,-1.7,1.4,-5.9,-5.2,10.2,-2.0
O=C1NN=C(c2ccc(Br)cc2)CC1c1ccc(Cl)cc1 (stereo not given),27.9,-0.1,2.8,11.6,13.0,58.0*
CC(C)(C)c1ccc(S(=O)(=O)Nc2ccc(Cc3ccncc3)cc2)cc1,4.1,0.3,-26.8,12.2,8.6,58.8*
O=C(CSc1nnc(COc2cccc3ccccc23)o1)N1c2ccccc2CCc2ccccc21,0.8,7.7,-6.9,-0.5,x,6.0
CC1C/C(=N\NC(=S)NC(C)C)CC(C)(C)C1 (stereo not given),0.0,1.9,-9.9,-10.3,x,65.0*
Cc1oc2cc3c(C(=O)N4CCN(c5ccccc5)CC4)c(C)oc3cc2c1C(=O)N1CCN(c2ccccc2)CC1,0.8,x,x,x,x,x
O=C(NCCOc1ccccc1)C(c1ccccc1)c1ccccc1,0.1,1.8,5.5,0.6,x,29.6
Nc1nnc(Cc2cccc(Br)c2)s1,7.0,x,7.1,x,11.3,x
O=C(Nc1ncc(Br)s1)C(Cc1ccccc1)n1cccc1 (stereo not given),0.2,5.5,-26.2,-8.8,x,82.3*
Cc1cc(SCC(=O)O)nc2ccccc12,14.1,0.0,-14.4,-1.9,28.9,-6.5
CCOc1ccc(/C=N/NC(=O)c2c(-c3ccccc3)noc2C)cc1,3.0,10.9*,-8.9,-14.1,16.8,-9.2
Nc1[nH]n(-c2ccccc2)c(=O)c1N=Nc1ccccc1[N+](=O)[O-],4.6,3.8,-5.2,-11.1,x,2.9
CCCCn1c(SCc2cccc([N+](=O)[O-])c2)nc2ccsc2c1=O,-0.2,7.9,1.2,34.4*,15.2,7.0
COn1c2c(c3c4nonc4ccc31)CCCC2,2.1,2.0,-17.5,2.2,x,16.3
Cc1cc(SCC(=O)NCCC2=CCCCC2)nc2ccccc12,5.8,-0.1,-5.7,3.0,6.1,69.3*
COC(=O)c1c(NC(C)=O)sc2c1CCCC2,3.8,1.1,-12.9,-14.4,x,0.0
Cc1ccc(NC(=S)NCCc2ccccc2)nc1,16.0,1.3,-3.8,-1.1,2.9,-2.9
Cc1nc2c(-c3ccc(F)cc3)c(C)nn2c(C)c1CCC(=O)N1CCC(Cc2ccccc2)CC1,-0.8,2.5,-19.6,-39.0,x,64.8*
O=C(O)CC1S/C(=N\N=C2CCCCCCC2)N(c2ccccc2)C1=O (stereo not given),-7.1,-0.1,-0.9,11.8,15.6,-2.5
CCCCCC(=O)NNC(=S)NC(=O)c1ccc([N+](=O)[O-])cc1,24.8,-1.5,8.3,8.7,19.2,61.5*
CC(C)CNC(=S)Nc1ccc(Oc2ccccc2)cc1,0.5,2.8,-16.4,-5.5,12.1,62.8*
O=C(NC(=S)Nc1ccc(CN2CCOCC2)cc1)c1ccc2c(c1)OCCO2,24.6,x,-5.8,x,21.2,x
Cc1c(Cl)cccc1NC(=O)c1cc(C2CC2)on1,15.4,0.1,-17.0,-13.8,x,-0.3
SMILES,Hck Nef HTS,RAM inhibit,p47phox inh,Arbovirus inh,Biofilm kill mix,WT yeast gro inh
Cc1csc(NC(=O)c2cc(-c3ccccc3)nc3ccccc23)n1,-0.3,2.3,-35.7,5.8,20.9,61.9*
CC(C)c1ccc(NC(=O)c2cc(S(=O)(=O)NCC3COc4ccccc4O3)ccc2F)cc1 (stereo not given),-1.7,4.8,-1.8,-22.9,13.8,61.6*
O=C1CC(=O)N(Cc2ccco2)C(=O)N1,13.3,-0.3,-25.8,34.1*,x,-0.9
COc1cc(C(=O)OC2CC3CCC2(C)C3(C)C)ccc1OC(C)=O (stereo not given),-2.8,3.9,-4.5,-20.6,15.4,73.3*
CCC(=O)N1CC2(CC(c3cccc([N+](=O)[O-])c3)=NO2)C[C@H]1C(=O)NCC(N)=O (stereo not given in full),1.0,1.4,35.2*,4.8,x,8.7
CC1CCCC(NC(=O)CNC(=S)N(Cc2ccccc2)Cc2cccs2)C1C (stereo not given),-6.0,2.1,-9.9,-12.4,1.4,65.0*
CCOC(=O)c1c(NC(=O)CSc2nncs2)sc(C)c1C,1.9,5.2,-3.9,-11.5,x,1.2
C=C(C)c1cccc(C(C)(C)NC(=O)Nc2ncccn2)c1,-0.2,1.8,-19.5,-1.7,x,1.7
NC(=O)c1ccc(NC(=O)Cc2csc(-c3ccccc3)n2)cc1,24.5,0.5,-18.2,6.1,27.2,-10.4
COc1ccc(C(=O)C(CCCCC(CN(C)C)C(=O)c2ccc(OC)cc2)CN(C)C)cc1 (stereo not given),0.8,1.3,0.7,-1.7,x,-5.4
CCCCNC(=O)Cn1c2c(c(-c3ccccc3Cl)cc1=O)CCC2,1.9,0.5,81.3*,-6.6,x,12.9
CCOC(=O)c1cnc(-n2nc(C)cc2C)nc1NC1CCCCC1,8.4,-2.3,14.9,-33.2,x,82.3*
CC(=O)N1Cc2cc([N+](=O)[O-])ccc2Oc2ccccc21,21.2,1.0,0.3,-2.4,6.3,-5.5
COc1ccc(CCNC(=O)Cn2cc(C(F)(F)F)cc(Cl)c2=O)cc1OC,1.3,4.3,1.1,0.2,4.3,-16.5
Cc1cccc(S(=O)(=O)Nc2nc3ccccc3nc2NCc2ccc3c(c2)OCO3)c1,2.0,-0.2,-9.5,0.3,17.8,-9.8
COc1ccc(Cl)cc1NC(=O)c1cc(-c2ccccc2O)n[nH]1,46.2,4.6,-13.1,70.3*,9.2,1.8
CCn1c2ccccc2c2nc3ccccc3nc21,7.5,3.7,-18.5,6.7,x,10.2
Cc1ccccc1C(=O)Nc1nc(=S)ss1,0.6,1.1,-9.0,14.8,x,5.8
O=c1[nH][nH]c2cc(=O)n(-c3ccc(Cl)cc3)nc12,4.8,0.8,6.4,-2.3,13.7,5.4
O=C(O)c1cc(-c2ccc(/C=C3\NC(=O)N(c4ccc(Cl)cc4)C3=O)o2)ccc1Cl,8.4,1.7,-53.8,58.1*,5.7,2.9
CCOC(=O)Cn1c(=O)c(C#N)cn(C(C)C)c1=O,15.7,x,-16.0,x,25.6,x
CCOc1ccc(OCC)c(NS(=O)(=O)c2ccc3c(c2)CCN3C(=O)C2CCC2)c1,-1.8,1.7,-4.8,7.4,x,3.9
COc1ccc(CCn2nnnc2C(CC(C)C)N2CCN(c3ncccn3)CC2)cc1OC (stereo not given),1.9,2.9,-5.6,3.4,x,65.5*
CCN(C(=O)CSc1ncccc1C(=O)O)C1CCCCC1,-9.2,0.1,0.2,0.8,12.3,12.4

# Assay outcomes as filed in PubChem BioAssay.
